Laboratory results from ChEMBL document CHEMBL4011643, “Triaryl Benzimidazoles as a New Class of Antibacterial Agents against Resistant Pathogenic Microorganisms” (J Med Chem, 2017).
Values after ≈ are worked out from the molar mass of the structure shown.

Assays:
[1] = test system: Enterococcus faecalis; assay: Antibacterial activity against vancomycin-resistant Enterococcus faecalis NCTC 12201 after 20 hrs by broth microdilution method; assay type: functional; conditions: NCTC 12201, 20 h
Procedure, shortened: (§1)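 Broth microdilution in Tryptic Soy Broth; growth read as OD600 after 20 h. MIC taken as the lowest drug concentration giving OD600 below 0.1. Run in triplicate.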

[2] = test system: Pseudomonas aeruginosa; assay: Antibacterial activity against Pseudomonas aeruginosa PAO1 after 20 hrs in the presence of Pa-beta-N and magnesium ions by broth microdilution method; assay type: functional; conditions: PAO1, 20 h
Procedure, shortened: (§2)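 Broth microdilution in Tryptic Soy Broth, done in triplicate. Growth was read as OD600 after 20 h. MIC is the lowest drug concentration giving OD600 below 0.1.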

[3] = test system: Acinetobacter baumannii; assay: Antibacterial activity against Acinetobacter baumannii ATCC 17978 after 20 hrs in the presence of Pa-beta-N and magnesium ions by broth microdilution method; assay type: functional; conditions: ATCC 17978, 20 h; procedure, shortened: as §2
[4] = test system: Pseudomonas aeruginosa; assay: Antibacterial activity against Pseudomonas aeruginosa NCTC 13437 after 20 hrs by broth microdilution method; assay type: functional; conditions: NCTC 13437, 20 h; procedure, shortened: as §2
[5] = test system: Enterococcus faecium; assay: Antibacterial activity against vancomycin-resistant Enterococcus faecium NCTC 12204 after 20 hrs by broth microdilution method; assay type: functional; conditions: NCTC 12204, 20 h; procedure, shortened: as §1
[6] = test system: Klebsiella pneumoniae; assay: Antibacterial activity against Klebsiella pneumoniae M6 after 20 hrs in the presence of PMBN by broth microdilution method; assay type: functional; conditions: M6, 20 h; procedure, shortened: as §2
[7] = test system: Pseudomonas aeruginosa; assay: Antibacterial activity against Pseudomonas aeruginosa PAO1 after 20 hrs in the presence of PMBN by broth microdilution method; assay type: functional; conditions: PAO1, 20 h; procedure, shortened: as §2
[8] = test system: Staphylococcus aureus; assay: Antibacterial activity against methicillin-resistant Staphylococcus aureus MRSA252 after 20 hrs by broth microdilution method; assay type: functional; conditions: MRSA252, 20 h; procedure, shortened: as §1
[9] = test system: Acinetobacter baumannii; assay: Antibacterial activity against Acinetobacter baumannii ATCC 17978 after 20 hrs in the presence of PMBN by broth microdilution method; assay type: functional; conditions: ATCC 17978, 20 h; procedure, shortened: as §2
[10] = Cytotoxicity against human HeLa cells assessed as cell viability at 25 uM after 24 hrs by MTT assay; assay type: cell-based; conditions: read-out: Activity
Procedure, shortened: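 HeLa cells, 10000 per well, were grown at 37 °C in 5% CO2 and allowed to settle for 24 h. Compound was then added in triplicate for 24 h of continuous exposure. Viability was read by MTT colorimetry, with absorbance at 570 nm.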

[11] = test system: Acinetobacter baumannii; assay: Antibacterial activity against Acinetobacter baumannii AYE after 20 hrs in the presence of PMBN by broth microdilution method; assay type: functional; procedure, shortened: as §2
[12] = test system: Acinetobacter baumannii; assay: Antibacterial activity against Acinetobacter baumannii ATCC 17978 after 20 hrs by broth microdilution method; assay type: functional; conditions: ATCC 17978, 20 h; procedure, shortened: as §2
[13] = test system: Klebsiella pneumoniae; assay: Antibacterial activity against Klebsiella pneumoniae NCTC 13368 after 20 hrs in the presence of Pa-beta-N and magnesium ions by broth microdilution method; assay type: functional; conditions: NCTC 13368, 20 h; procedure, shortened: as §2
[14] = test system: Acinetobacter baumannii; assay: Antibacterial activity against Acinetobacter baumannii AYE after 20 hrs by broth microdilution method; assay type: functional; procedure, shortened: as §2
[15] = test system: Pseudomonas aeruginosa; assay: Antibacterial activity against Pseudomonas aeruginosa PAO1 after 20 hrs by broth microdilution method; assay type: functional; conditions: PAO1, 20 h; procedure, shortened: as §2
[16] = test system: Staphylococcus aureus; assay: Antibacterial activity against methicillin-sensitive Staphylococcus aureus ATCC 9144 after 20 hrs by broth microdilution method; assay type: functional; conditions: ATCC 9144, 20 h; procedure, shortened: as §2
[17] = test system: Klebsiella pneumoniae; assay: Antibacterial activity against Klebsiella pneumoniae NCTC 13368 after 20 hrs by broth microdilution method; assay type: functional; conditions: NCTC 13368, 20 h; procedure, shortened: as §2
[18] = test system: Pseudomonas aeruginosa; assay: Antibacterial activity against Pseudomonas aeruginosa NCTC 13437 after 20 hrs in the presence of PMBN by broth microdilution method; assay type: functional; conditions: NCTC 13437, 20 h; procedure, shortened: as §2
[19] = test system: Acinetobacter baumannii; assay: Antibacterial activity against Acinetobacter baumannii AYE after 20 hrs in the presence of Pa-beta-N and magnesium ions by broth microdilution method; assay type: functional; procedure, shortened: as §2
[20] = test system: Pseudomonas aeruginosa; assay: Antibacterial activity against Pseudomonas aeruginosa NCTC 13437 after 20 hrs in the presence of Pa-beta-N and magnesium ions by broth microdilution method; assay type: functional; conditions: NCTC 13437, 20 h; procedure, shortened: as §2
[21] = test system: Klebsiella pneumoniae; assay: Antibacterial activity against Klebsiella pneumoniae NCTC 13368 after 20 hrs in the presence of PMBN by broth microdilution method; assay type: functional; conditions: NCTC 13368, 20 h; procedure, shortened: as §2
[22] = test system: Enterococcus faecalis; assay: Antibacterial activity against vancomycin-sensitive Enterococcus faecalis NCTC 775 after 20 hrs by broth microdilution method; assay type: functional; conditions: NCTC 775, 20 h; procedure, shortened: as §2
[23] = test system: Klebsiella pneumoniae; assay: Antibacterial activity against Klebsiella pneumoniae M6 after 20 hrs by broth microdilution method; assay type: functional; conditions: M6, 20 h; procedure, shortened: as §2
[24] = test system: Staphylococcus aureus; assay: Antibacterial activity against methicillin-resistant Staphylococcus aureus EMRSA-15 after 20 hrs by broth microdilution method; assay type: functional; conditions: EMRSA-15, 20 h; procedure, shortened: as §1
[25] = test system: Klebsiella pneumoniae; assay: Antibacterial activity against Klebsiella pneumoniae M6 after 20 hrs in the presence of Pa-beta-N and magnesium ions by broth microdilution method; assay type: functional; conditions: M6, 20 h; procedure, shortened: as §2

Cc1nc2ccc(C(=O)Nc3cccc(-c4ccc(-n5c(C)nc6cc(C(=O)NCCCN7CCN(C)CC7)ccc65)nc4)c3)cc2[nH]1 showed an MIC [1] of 64 µg/mL (≈ 99.7 µM), an MIC [2] greater than 32 µg/mL and an MIC [3] greater than 32 µg/mL. It also gave an MIC [4] greater than 32 µg/mL, an MIC [5] greater than 128 µg/mL and an MIC [6] greater than 32 µg/mL. For the same compound, the MIC [7] was greater than 32 µg/mL, the MIC [8] was greater than 32 µg/mL and the MIC [9] was greater than 32 µg/mL. For the same compound, the viability at 24 h, 25 µM [10] was greater than 98%, the MIC [11] was greater than 32 µg/mL and the MIC [12] was greater than 32 µg/mL. The MIC [13] was greater than 32 µg/mL, the MIC [14] was greater than 32 µg/mL and the MIC [15] was greater than 32 µg/mL. For the same compound, the MIC [16] was 16 µg/mL (≈ 24.9 µM), the MIC [17] was greater than 32 µg/mL and the MIC [18] was greater than 32 µg/mL. It also gave an MIC [19] greater than 32 µg/mL, an MIC [20] greater than 32 µg/mL and an MIC [21] greater than 32 µg/mL. It also gave an MIC [22] greater than 128 µg/mL, an MIC [23] greater than 32 µg/mL and an MIC [24] greater than 128 µg/mL. It also gave an MIC [25] greater than 32 µg/mL.
